This is an account of results in PubChem BioAssay AID488748 (Sanford-Burnham Center for Chemical Genomics, 2010).

This test has as its target Apelin receptor (Homo sapiens) (UniProt P35414). The experiment in a line: APJ agonists inducing beta-arrestin recruitment, dose response, cell-based, luminescence, uHTS hits (AID 488748). The following applies: CHO-K1 APJ PathHunter beta-arrestin. Summed up:
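Technique: luminescence from beta-galactosidase fragment complementation after detection reagent; assay system: CHO-K1 cells stably expressing ProLink-tagged APJ and enzyme-acceptor-fused beta-arrestin; schedule: overnight cell seeding, 90 min compound exposure at 25 °C, 60 min detection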

Calls of active or inactive are those of the source.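 Rule for the calls: active = compounds whose mean dose-response EC50 for APJ receptor activation is under 20 micromolar; inactive = the rest.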

Chain of Apelin receptor (Homo sapiens) (P35414 whole entry, looked up, the tested form may be a part): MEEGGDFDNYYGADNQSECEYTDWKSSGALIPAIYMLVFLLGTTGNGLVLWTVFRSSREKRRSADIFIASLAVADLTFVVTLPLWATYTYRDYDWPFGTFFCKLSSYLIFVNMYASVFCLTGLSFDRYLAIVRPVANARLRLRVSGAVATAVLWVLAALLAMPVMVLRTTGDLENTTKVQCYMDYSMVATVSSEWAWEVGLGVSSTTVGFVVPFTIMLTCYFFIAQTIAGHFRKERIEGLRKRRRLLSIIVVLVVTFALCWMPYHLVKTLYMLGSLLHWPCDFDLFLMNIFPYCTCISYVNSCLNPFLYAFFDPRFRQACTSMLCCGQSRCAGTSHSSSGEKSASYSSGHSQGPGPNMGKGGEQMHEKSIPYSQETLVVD

In the case of `CCOC(=O)C1=C(Cn2cnc3ccccc32)NC(=O)NC1c1cc(C)ccc1C` (stereo not given), the EC50 is > 100 µM (inactive). Under `COC(=O)C1=C(Cn2cnc3ccccc32)NC(=O)NC1c1cc(C)ccc1C` (stereo not given) stands > 100 µM (inactive); under `COc1ccc(/C=N/Nc2cc(C)nc3ccc(OC)cc23)c(OC)c1`, > 100 µM (inactive); under `CC1=CC(=O)C(C(C)C)=C/C1=N/OS(=O)(=O)c1ccccc1`, 7.6 µM. For the compound `CCCCCCc1cc2cc(-c3nnc(-c4cc(OC)c(OC)c(OC)c4)o3)c(=O)oc2cc1O`, the EC50 is > 100 µM (inactive).
